Compounds with a hit are over-represented: about 4% of the library has one in this group of screens.
TAAR1 ag: agonists of human TAAR1 | Q96RJ0 | CHO RD-HGA16 TAAR1, Fluo-8 calcium fluorescence; vehicle wells 0%, saturating PEA agonist 100% | activation, % at 3 µM | 360,000 compounds, 0.99% hits;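 active = activation above the mean activation of all test compounds in the run plus 3 SD, cut at about 38% in these data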
Target sequence (Q96RJ0 whole entry, looked up): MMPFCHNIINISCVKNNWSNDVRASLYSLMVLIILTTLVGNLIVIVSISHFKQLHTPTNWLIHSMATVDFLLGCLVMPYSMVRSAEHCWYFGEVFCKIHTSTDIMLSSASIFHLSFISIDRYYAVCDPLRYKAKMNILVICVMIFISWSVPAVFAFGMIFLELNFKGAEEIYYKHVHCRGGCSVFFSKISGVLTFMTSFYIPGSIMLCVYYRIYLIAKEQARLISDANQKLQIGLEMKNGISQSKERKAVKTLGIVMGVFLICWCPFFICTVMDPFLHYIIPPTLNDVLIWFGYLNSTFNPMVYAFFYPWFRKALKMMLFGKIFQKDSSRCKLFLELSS
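test system = CHO RD-HGA16 cells carrying human TAAR1 plus Gα16 | schedule = 17-24 h seeding, 75 min 37 °C dye, 30 min RT | compound dosing = 3 µM single concentration | control set = DMSO and PEA EC100 | replicates = n 1 | signal = Fluo-8 fluorescence, 5 s baseline then 140 s kinetic read | measure = percent activation vs PEA EC100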
TAAR1 antagonist: human TAAR1 antagonism | Q96RJ0 | CHO RD-HGA16 TAAR1, Fluo-8 calcium fluorescence, antagonist | inhibition, % at 3 µM | 360,000 compounds, 1.5% hits | AID 624466;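 active = inhibition above a per-plate cutoff, the mean inhibition of test compounds on that plate plus 3 SD, cut at about 49% in these data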;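 note: 0% = DMSO plus EC80 beta-PEA response and 100% = DMSO alone without agonist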
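Test system: hTAAR1-expressing CHO RD-HGA16 cells, Gα16-coupled; Probe or stimulus: EC80 β-phenethylamine stimulus; Compound dosing: single nominal final test compound concentration of 3 µM; Timing: 140 s kinetic read after compound, 140 s after agonist; Signal: Fluo-8 calcium-sensitive fluorescence; Measure: % inhibition of agonist calcium response; Controls: DMSO and EC80 PEA controls.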
OX1R antag-1: blocks the human orexin 1 receptor. O43613. OX1R-expressing cells, FRET antagonist read-out. inhibition, % at 6.6 µM. 330,000 compounds, 1.8% hits; in the data active = inhibition mostly above about 38%, no sharp cut-off; inactive = mostly below about 40%;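 note: 0% = agonist challenge alone and 100% = reference antagonist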
Target sequence (O43613 whole entry, looked up): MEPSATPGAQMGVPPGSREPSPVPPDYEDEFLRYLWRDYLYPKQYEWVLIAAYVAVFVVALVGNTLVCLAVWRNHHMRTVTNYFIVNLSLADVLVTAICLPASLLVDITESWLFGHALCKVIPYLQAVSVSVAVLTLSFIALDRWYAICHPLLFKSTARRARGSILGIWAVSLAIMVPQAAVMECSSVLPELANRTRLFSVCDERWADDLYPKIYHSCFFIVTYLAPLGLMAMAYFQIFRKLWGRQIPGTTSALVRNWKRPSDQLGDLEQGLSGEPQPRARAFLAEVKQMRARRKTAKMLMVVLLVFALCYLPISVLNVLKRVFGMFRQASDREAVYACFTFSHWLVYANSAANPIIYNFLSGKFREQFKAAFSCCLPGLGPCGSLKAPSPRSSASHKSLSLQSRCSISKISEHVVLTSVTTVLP
OX1R antag-2: human HCRTR1 antagonism; O43613; 330,000 compounds, 0.43% hits; CHO/OX1R cells, Fluo-8 calcium fluorescence, orexin A; inhibition, % at 5 µM; AID 434989;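 active = inhibition above its plate's threshold, mean inhibition of all tested compounds on the plate plus 3 SD, cut at about 37% in these data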;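 note: 0% = orexin A challenge wells and 100% = SB-334867-A antagonist wells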
CHO parental Ca: counter-screen: ATP calcium response change in parental CHO cells; 330,000 compounds, 0.63% hits; inhibition, % at 5.6 µM; AID 463079; parental CHO-K1, ATP-induced calcium, Fluo-8 fluorescence;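 active = inhibition above that plate's mean sample inhibition plus 3 SD, cut at about 26% in these data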;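 note: 0% = ATP-challenged DMSO wells and 100% = DMSO wells without ATP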
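Assay system: untransfected parental CHO cell line. Also added: ATP agonist challenge. Dosing: one dose, 5.6 µM nominal. Measured by: Fluo-8 fluorescence. Read-out: % inhibition. Benchmarks: ATP wells versus no-ATP DMSO wells. Repeats: no replicates.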
TAAR1 ag confirm: confirmation of human TAAR1 agonists; shares compounds with TAAR1 ag; CHO RD-HGA16 TAAR1, Fluo-8 calcium fluorescence; scaled: DMSO 0%, maximal phenethylamine 100%; activation, % at 3 µM; 2,400 compounds, 82% hits; AID 651783;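 active = activation above a cutoff set at the run's mean compound activation plus 3 SD, cut at about 39% in these data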
Ga16 ag counter: nonselective agonism, TAAR1 counter-screen. shares compounds with TAAR1 ag. CHO-Ga16 parental, Fluo-8 calcium fluorescence; normalized to maximal ATP response, DMSO zero. activation, % at 3 µM. 2,400 compounds, 50% hits. AID 651787;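 active = activation above the run cutoff, the mean activation over all tested wells plus 3 SD, cut at about 12% in these data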;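 note: 0% = DMSO wells and 100% = maximal ATP response on the peak over basal ratio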
TAAR1 desensitize: TAAR1 response desensitization, agonist counter-screen; shares compounds with TAAR1 ag; CHO RD-HGA16 hTAAR1, Fluo-8 calcium, beta-PEA response inhibition; inhibition, % at 3 µM; 2,400 compounds, 46% hits;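 active = inhibition above the run cutoff, the mean inhibition of all test compounds plus 3 SD, cut at about 49% in these data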;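 note: beta-PEA stimulus applied at its EC80; loss of beta-PEA calcium signal after compound pretreatment read as receptor desensitization; 0% = DMSO with beta-PEA at EC80 and 100% = DMSO alone without agonist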
Ga16 antag count: counter-screen for TAAR1 agonists: nonselective Ga16 antagonists | shares compounds with TAAR1 ag | CHO-Ga16 ATP-induced calcium, Fluo-8 fluorescence | inhibition, % at 3 µM | 2,400 compounds, 39% hits;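 active = inhibition above the plate's mean compound inhibition plus 3 SD, computed per plate, cut at about 22% in these data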;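 note: 0% = EC80 ATP with DMSO and 100% = DMSO wells without ATP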
Active calls of the source: *; . = not tested or not shown.

SMILES | TAAR1 ag | TAAR1 antagonist | OX1R antag-1 | OX1R antag-2 | CHO parental Ca | TAAR1 ag confirm | Ga16 ag counter | TAAR1 desensitize | Ga16 antag count
Cc1nc2ccc(N=NC3=C(O)CCCC3=O)cc2s1 | 1 | -9 | 30 | -2 | -9 | . | . | . | .
CCCOc1ccc(OCCOCCN2CCc3ccccc3C2)cc1 | 102* | 43 | 8 | -12 | -16 | 77* | 1 | 64* | 2
Clc1ccc(OCCNCCc2ccccc2)cc1 | 81* | 11 | -10 | 6 | -19 | 92* | 10 | 75* | 17
Cc1ccc(OCC(=O)Nc2ccc(NC(=O)c3ccccc3)c(C)c2)cc1 | 44* | 44 | . | . | . | 52* | 21* | 63* | 19
Cc1sc(NC(=O)C2CCCCC2C(=O)O)c(C(N)=O)c1-c1ccccc1 (stereo not given) | 9 | -4 | 34 | -27 | -4 | . | . | . | .
CN1C(=O)[C@@]2(O[C@H]3C=CC=CN3C3=C2C(=O)CCC3)c2cccc(Br)c21 | 5 | -19 | . | . | . | . | . | . | .
NC(=O)c1ncn2c(=O)n(CCCl)nnc12 | 6 | -10 | . | . | . | . | . | . | .
COC(=O)[C@]12C[C@H](CC(=O)NCC34CC5CC(CC(C5)C3)C4)C(=O)N(Cc3ccccc3)C1=C[C@H](C(C)C)O[C@@H]2C1CC1 | 1 | -3 | . | . | . | . | . | . | .
Clc1cccc(Cl)c1Cn1ccc(C2CC2)n1 | 4 | -8 | 11 | -4 | 4 | . | . | . | .
CN(C[C@@H](CC1CCCCC1)N(C[C@H](Cc1ccccc1)N(CCc1ccccc1)N=O)N=O)N=O | 60* | 7 | 22 | -15 | -13 | 94* | 2 | 36 | -4
COc1ccccc1NC(=S)N1CCc2cc(OC)c(OC)cc2C1 | 0 | 4 | 18 | -7 | -9 | . | . | . | .
CCOC(=O)c1c(C)[nH]c(C(=O)CN2C(=O)NC(C)(c3ccc(C)cc3)C2=O)c1C (stereo not given) | 97* | 9 | -6 | -19 | -28 | 102* | 50* | 58* | 33*
CC(O)C(NS(=O)(=O)c1ccc(Cl)cc1)C(=O)OCCOc1ccc(F)cc1 (stereo not given) | 11 | -4 | . | . | . | . | . | . | .
CCCc1cc(C(=O)Nc2cccc(C(C)=O)c2)no1 | -1 | -9 | 23 | -17 | -5 | . | . | . | .
COc1cc(NC(=S)N2CCc3ccccc3C2)cc(OC)c1 | 49* | 7 | 12 | -6 | -13 | 62* | 1 | 22 | 9
Cc1ccc2c(c1)[C@H]1[C@H](CO2)[C@H](c2ccccc2)[C@]2(C)C(=O)N(Cc3ccc(F)cc3)CC(=O)N12 | 62* | 34 | 11 | 34 | -16 | 29 | 19* | 17 | 19
CCN(C(=O)COC(=O)/C=C/c1c(C)nn(-c2ccccc2)c1C)C1CCS(=O)(=O)C1 (stereo not given) | 1 | -10 | 9 | -22 | -12 | . | . | . | .
CN(CCC#N)C(=O)COC(=O)c1c2c(nc3ccccc13)/C(=C/c1ccco1)CC2 | -1 | -11 | 39 | 4 | 5 | . | . | . | .
O=C(C[C@@H]1C[C@@H]2c3cc(NC(=O)c4ccc5c(c4)OCO5)ccc3O[C@@H]2[C@@H](CO)O1)NCc1cccnc1 | 0 | -10 | . | . | . | . | . | . | .
O=C1N=c2ccccc2=C1c1sc(=S)n(-c2ccc(O)cc2)c1O | 0 | -11 | 9 | -11 | 31 | . | . | . | .
CC1(C)C[C@H](O)[C@]2(CO)[C@H](O)C[C@]3(C)C(=CCC4[C@@]5(C)CC[C@H](O)C(C)(C)C5CC[C@]43C)[C@@H]2C1 (stereo not given in full) | 51* | 36 | 24 | 17 | -6 | 33 | 8 | 32 | 21
CCc1ccc(OCC(=O)NNC(=O)c2cc3ccccc3o2)cc1 | 75* | 71* | 9 | -1 | 53* | 15 | 5 | 6 | 11
Cn1c(=O)c2[nH]c(Nc3ccccc3)nc2n(C)c1=O | 74* | 33 | 3 | -16 | -1 | 71* | 4 | 61* | 8
COc1ccc(-c2cc(NC(C)=O)c3ncc(-c4ccc(OC)c(OC)c4)n3c2)c(OC)c1 | -1 | -9 | . | . | . | . | . | . | .
CCN1C(=O)c2cccc3c(S(=O)(=O)N(C)C)ccc1c23 | 1 | -12 | . | . | . | . | . | . | .
SMILES | TAAR1 ag | TAAR1 antagonist | OX1R antag-1 | OX1R antag-2 | CHO parental Ca | TAAR1 ag confirm | Ga16 ag counter | TAAR1 desensitize | Ga16 antag count
COC(=O)NC1c2ccccc2Oc2ccc(C)cc21 (stereo not given) | 43* | 38 | -3 | -30 | -12 | 83* | 38* | 76* | 34*
O=C(NCc1cccnc1)c1ccc(NC(=O)c2ccc(Br)cc2)cc1 | 57* | 4 | 19 | -11 | 0 | 58* | 8 | 28 | 18
COc1ccc(-c2csc(NC(=O)/C(N=Nc3ccccc3)=C(\C)O)n2)cc1 | . | . | 13 | -31 | 1 | . | . | . | .
CC(C)CN1CC(C)C(=O)N(c2ccccc2)C1=O (stereo not given) | 63* | 21 | . | . | . | 2 | 3 | 8 | 5
Cc1ccc(NC(=O)N2CCc3ccccc3C2)c(C)c1 | 92* | 43 | 18 | -17 | -9 | 66* | 3 | 20 | 12
CCN(CC)c1ccc(C(=C2C=CC(=[N+](CC)CC)C=C2)c2ccc(N(CC)CC)cc2)cc1 | 50* | 95* | . | . | . | 68* | 45* | 92* | 84*
Cc1ccc(SCc2nc(-c3ccncc3)no2)cc1 | 52* | -4 | 17 | -11 | 1 | 9 | 4 | 6 | 7
NC(N)=N/N=C/c1ccc(Br)cc1 | 58* | 9 | 1 | -9 | 8 | 80* | 10 | 43 | 2
CC1CCN(C(=O)c2ncn3c2C(=O)N[C@H](C)C3)CC1 | 0 | 7 | . | . | . | . | . | . | .
O=C(NNc1cc(Cl)ccc1Cl)C1CCC1 | 1 | -16 | 5 | -9 | -8 | . | . | . | .
CCCS(=O)(=O)NC(=O)C1(C)CCN(C(=O)c2ccco2)C1 (stereo not given) | 2 | -15 | . | . | . | . | . | . | .
CCCCCCCCN1C(=O)[C@H](CC(=O)NCCc2ccccc2OC)C[C@@]2(C(=O)OCC)CCCC=C12 | 56* | -2 | . | . | . | 57* | 2 | 25 | 10
O=C(C(=O)N1CCC(CNS(=O)(=O)c2cccc3ccccc23)CC1)c1cccs1 | 6 | 16 | . | . | . | . | . | . | .
O=C(N/N=C/c1ccncc1)c1ccccc1OCc1ccc(Br)cc1 | 6 | 46 | 18 | -21 | -28 | . | . | . | .
CC1CC2OC2CC1COC(=O)C1CC2OC2CC1C (stereo not given) | 2 | -8 | . | . | . | . | . | . | .
O=C(C[C@@H]1C/C=C\C[C@@H](Cc2ccc(F)cc2)C(=O)OC[C@@H]2CCCN2C1=O)N[C@H](CO)Cc1ccccc1 | 8 | 1 | 2 | -28 | -1 | . | . | . | .
